Source: ChEMBL document CHEMBL5705905, “Pharmacological targeting of kinases MST1 and MST2 augments tissue repair and regeneration” (Sci Transl Med, 2016)
Active and inactive are the calls of the source. No cut-off for these calls is given here.

Tests used:
[1] = target: Phosphatidylinositol 4-phosphate 3-kinase C2 domain-containing subunit beta (Homo sapiens) (UniProt O00750); assay: Inhibition of PIK3C2B (unknown origin) assessed as remaining activity at 1 uM by Kinome scan method relative to control
[2] = target: Casein kinase I isoform alpha (Homo sapiens) (UniProt P48729); assay: Inhibition of CSNK1A1 (unknown origin) assessed as remaining activity at 1 uM by Kinome scan method relative to control
In short: (§1)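 Active-site-dependent competition-binding profiling (KINOMEscan) at 1 μM against a 468-kinase panel; compound supplied from a 10 mM DMSO stock. Read-out is ctrl% = (test signal − positive control signal)/(negative control signal − positive control signal) × 100. DMSO is the negative control (100%) and a control compound the positive control (0%). Lower ctrl% means tighter binding.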

[3] = target: Serine/threonine-protein kinase 3 (Homo sapiens) (UniProt Q13188); details: dose 100.0 µM
[4] = target: Rho-associated protein kinase 1 (Homo sapiens) (UniProt Q13464); assay: Inhibition of ROCK1 (unknown origin) assessed as remaining activity at 1 uM by Kinome scan method relative to control
In short: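 KINOMEscan active-site competition binding assay at 1 μM against 468 kinases. Ctrl% = (test − positive control)/(negative control DMSO − positive control) × 100; lower values mean tighter binding.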

[5] = target: Receptor-interacting serine/threonine-protein kinase 1 (Homo sapiens) (UniProt Q13546); assay: Inhibition of RIPK1 (unknown origin) assessed as remaining activity at 1 uM by Kinome scan method relative to control
[6] = target: Serine/threonine-protein kinase pim-3 (Homo sapiens) (UniProt Q86V86); assay: Inhibition of PIM3 (unknown origin) assessed as remaining activity at 1 uM by Kinome scan method relative to control
Aurora kinase B = Aurora kinase B (Homo sapiens, UniProt Q96GD4); assay: Inhibition of AURKB (unknown origin) in presence of ATP by enzymatic assay
[7] = target: cAMP-dependent protein kinase catalytic subunit alpha (Homo sapiens) (UniProt P17612); assay: Inhibition of PKAC-alpha (unknown origin) assessed as remaining activity at 1 uM by Kinome scan method relative to control
[8] = target: Serine/threonine-protein kinase RIO3 (Homo sapiens) (UniProt O14730); assay: Inhibition of RIOK3 (unknown origin) assessed as remaining activity at 1 uM by Kinome scan method relative to control
[9] = target: Dual specificity protein kinase TTK (Homo sapiens) (UniProt P33981); assay: Inhibition of TTK (unknown origin) assessed as remaining activity at 1 uM by Kinome scan method relative to control
[10] = target: SRSF protein kinase 2 (Homo sapiens) (UniProt P78362); assay: Inhibition of SRPK2 (unknown origin) assessed as remaining activity at 1 uM by Kinome scan method relative to control
[11] = target: RAC-beta serine/threonine-protein kinase (Homo sapiens) (UniProt P31751); assay: Inhibition of AKT2 (unknown origin) assessed as remaining activity at 1 uM by Kinome scan method relative to control
In short: (§2)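 Active-site-dependent competition-binding (KINOMEscan) panel of 468 kinases, test compound at 1 μM (from a 10 mM DMSO stock). Read-out is ctrl% = (test signal − positive control signal)/(negative control signal − positive control signal) × 100. DMSO is the negative control (100%) and a control compound is the positive control (0%). Lower ctrl% means tighter binding.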

[12] = target: Mitogen-activated protein kinase kinase kinase 5 (Homo sapiens) (UniProt Q99683); assay: Inhibition of ASK1 (unknown origin) assessed as remaining activity at 1 uM by Kinome scan method relative to control; in short: as §2
[13] = target: Ribosomal protein S6 kinase alpha-2 (Homo sapiens) (UniProt Q15349); assay: Inhibition of N-terminal kinase domain RSK3 (unknown origin) assessed as remaining activity at 1 uM by Kinome scan method relative to control
[14] = tested on: ALK tyrosine kinase receptor (Homo sapiens), Q9UM73 [L1196M]; assay: Inhibition of ALK L1196M mutant (unknown origin) assessed as remaining activity at 1 uM by Kinome scan method relative to control; in short: as §2
[15] = target: Cyclin-dependent kinase 11A (Homo sapiens) (UniProt Q9UQ88); assay: Inhibition of CDC2L2 (unknown origin) assessed as remaining activity at 1 uM by Kinome scan method relative to control; in short: as §1
[16] = target: Serine/threonine-protein kinase PAK 6 (Homo sapiens) (UniProt Q9NQU5); assay: Inhibition of PAK6 (unknown origin) assessed as remaining activity at 1 uM by Kinome scan method relative to control
[17] = target: Serine/threonine-protein kinase B-raf (Homo sapiens) (UniProt P15056); assay: Inhibition of BRAF (unknown origin) assessed as remaining activity at 1 uM by Kinome scan method relative to control; in short: as §2
[18] = tested on: Epidermal growth factor receptor (Homo sapiens), P00533 [UNDEFINED MUTATION]; assay: Inhibition of EGFR E746-A750del mutant (unknown origin) assessed as remaining activity at 1 uM by Kinome scan method relative to control
[19] = target: Interferon-induced, double-stranded RNA-activated protein kinase (Homo sapiens) (UniProt P19525); assay: Inhibition of PRKR (unknown origin) assessed as remaining activity at 1 uM by Kinome scan method relative to control
[20] = target: Ribosomal protein S6 kinase alpha-1 (Homo sapiens) (UniProt Q15418); assay: Inhibition of N-terminal kinase domain RSK1 (unknown origin) assessed as remaining activity at 1 uM by Kinome scan method relative to control
[21] = target: Serine/threonine-protein kinase PLK3 (Homo sapiens) (UniProt Q9H4B4); assay: Inhibition of PLK3 (unknown origin) assessed as remaining activity at 1 uM by Kinome scan method relative to control
[22] = target: Tyrosine-protein kinase SYK (Homo sapiens) (UniProt P43405); assay: Inhibition of SYK (unknown origin) assessed as remaining activity at 1 uM by Kinome scan method relative to control
[23] = target: Atypical kinase COQ8B, mitochondrial (Homo sapiens) (UniProt Q96D53); assay: Inhibition of ADCK4 (unknown origin) assessed as remaining activity at 1 uM by Kinome scan method relative to control; in short: as §2
[24] = target: Serine/threonine-protein kinase TNNI3K (Homo sapiens) (UniProt Q59H18); assay: Inhibition of TNNI3K (unknown origin) assessed as remaining activity at 1 uM by Kinome scan method relative to control
[25] = target: Myosin-IIIb (Homo sapiens) (UniProt Q8WXR4); assay: Inhibition of MYO3B (unknown origin) assessed as remaining activity at 1 uM by Kinome scan method relative to control
[26] = target: Mitogen-activated protein kinase 14 (Homo sapiens) (UniProt Q16539); assay: Inhibition of P38alpha (unknown origin) assessed as remaining activity at 1 uM by Kinome scan method relative to control
Mus musculus = assay: Protection against CCl4-induced mouse assessed as low level in collagen deposition at 1 mg/kg, ip administration daily for 10 days by Sirius Red staining; format: functional, organism-based; details: Liver, time 10.0 day

Sequence of ALK tyrosine kinase receptor (Homo sapiens), Q9UM73 [L1196M] (Q9UM73 whole entry L1196M, looked up): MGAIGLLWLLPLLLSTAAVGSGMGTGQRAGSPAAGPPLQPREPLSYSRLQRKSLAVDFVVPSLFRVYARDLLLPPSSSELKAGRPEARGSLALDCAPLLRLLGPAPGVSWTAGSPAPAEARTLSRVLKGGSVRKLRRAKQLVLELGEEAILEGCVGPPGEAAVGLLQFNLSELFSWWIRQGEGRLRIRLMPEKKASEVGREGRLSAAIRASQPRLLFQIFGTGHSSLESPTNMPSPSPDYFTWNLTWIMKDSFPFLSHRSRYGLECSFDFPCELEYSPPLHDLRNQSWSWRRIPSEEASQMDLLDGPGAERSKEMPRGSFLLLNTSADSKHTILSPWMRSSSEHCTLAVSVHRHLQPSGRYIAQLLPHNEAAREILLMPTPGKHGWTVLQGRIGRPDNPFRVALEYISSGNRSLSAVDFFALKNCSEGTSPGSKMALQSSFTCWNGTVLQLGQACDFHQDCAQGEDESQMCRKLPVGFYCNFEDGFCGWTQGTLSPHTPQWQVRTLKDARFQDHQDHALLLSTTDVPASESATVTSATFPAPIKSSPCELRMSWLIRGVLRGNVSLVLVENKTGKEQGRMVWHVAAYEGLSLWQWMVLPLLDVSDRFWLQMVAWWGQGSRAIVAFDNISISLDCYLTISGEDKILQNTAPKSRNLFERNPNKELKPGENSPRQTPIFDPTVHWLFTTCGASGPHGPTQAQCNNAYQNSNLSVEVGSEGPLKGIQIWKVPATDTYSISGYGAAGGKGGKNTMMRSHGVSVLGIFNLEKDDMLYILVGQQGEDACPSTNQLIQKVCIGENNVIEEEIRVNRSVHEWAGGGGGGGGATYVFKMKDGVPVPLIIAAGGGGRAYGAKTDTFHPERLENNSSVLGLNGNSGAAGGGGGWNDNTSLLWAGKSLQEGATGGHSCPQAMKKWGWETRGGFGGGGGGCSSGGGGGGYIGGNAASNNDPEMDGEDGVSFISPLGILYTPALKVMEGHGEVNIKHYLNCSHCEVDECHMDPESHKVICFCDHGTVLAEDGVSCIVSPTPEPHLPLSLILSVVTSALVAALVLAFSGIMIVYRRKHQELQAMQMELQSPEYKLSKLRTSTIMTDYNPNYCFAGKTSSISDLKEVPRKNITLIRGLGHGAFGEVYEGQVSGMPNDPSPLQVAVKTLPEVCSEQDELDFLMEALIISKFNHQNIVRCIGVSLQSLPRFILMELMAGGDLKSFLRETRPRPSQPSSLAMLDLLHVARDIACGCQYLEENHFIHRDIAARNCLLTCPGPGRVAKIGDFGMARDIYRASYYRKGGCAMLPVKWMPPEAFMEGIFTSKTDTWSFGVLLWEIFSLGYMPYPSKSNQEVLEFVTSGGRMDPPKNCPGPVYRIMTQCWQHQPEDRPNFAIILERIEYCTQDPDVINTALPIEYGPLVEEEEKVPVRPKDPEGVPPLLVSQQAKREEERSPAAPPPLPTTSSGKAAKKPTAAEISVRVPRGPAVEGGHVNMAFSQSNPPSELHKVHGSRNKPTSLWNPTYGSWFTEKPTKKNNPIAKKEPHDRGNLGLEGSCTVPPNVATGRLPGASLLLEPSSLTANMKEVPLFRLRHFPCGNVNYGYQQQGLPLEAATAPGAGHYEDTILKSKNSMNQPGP
Sequence of Serine/threonine-protein kinase PAK 6 (Homo sapiens) (Q9NQU5 whole entry, looked up): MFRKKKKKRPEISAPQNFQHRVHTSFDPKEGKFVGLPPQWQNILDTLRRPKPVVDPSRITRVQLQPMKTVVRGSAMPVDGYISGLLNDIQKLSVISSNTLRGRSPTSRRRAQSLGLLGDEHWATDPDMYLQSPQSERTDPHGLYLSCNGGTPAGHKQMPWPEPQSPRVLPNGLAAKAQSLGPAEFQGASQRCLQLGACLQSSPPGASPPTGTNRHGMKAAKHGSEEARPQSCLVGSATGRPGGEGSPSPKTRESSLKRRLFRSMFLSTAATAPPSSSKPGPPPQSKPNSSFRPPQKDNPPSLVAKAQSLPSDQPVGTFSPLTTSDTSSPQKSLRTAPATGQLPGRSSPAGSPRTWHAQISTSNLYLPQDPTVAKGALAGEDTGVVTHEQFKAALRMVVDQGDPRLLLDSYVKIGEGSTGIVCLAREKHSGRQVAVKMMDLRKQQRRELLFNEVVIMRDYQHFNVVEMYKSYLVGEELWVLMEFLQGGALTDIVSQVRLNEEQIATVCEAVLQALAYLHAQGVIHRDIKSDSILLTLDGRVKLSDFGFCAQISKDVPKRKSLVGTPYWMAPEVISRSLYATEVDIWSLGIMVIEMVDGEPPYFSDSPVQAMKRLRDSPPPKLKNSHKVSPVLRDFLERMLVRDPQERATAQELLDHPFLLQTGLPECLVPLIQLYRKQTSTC
Sequence of Ribosomal protein S6 kinase alpha-1 (Homo sapiens) (Q15418 whole entry, the tested form may be a part): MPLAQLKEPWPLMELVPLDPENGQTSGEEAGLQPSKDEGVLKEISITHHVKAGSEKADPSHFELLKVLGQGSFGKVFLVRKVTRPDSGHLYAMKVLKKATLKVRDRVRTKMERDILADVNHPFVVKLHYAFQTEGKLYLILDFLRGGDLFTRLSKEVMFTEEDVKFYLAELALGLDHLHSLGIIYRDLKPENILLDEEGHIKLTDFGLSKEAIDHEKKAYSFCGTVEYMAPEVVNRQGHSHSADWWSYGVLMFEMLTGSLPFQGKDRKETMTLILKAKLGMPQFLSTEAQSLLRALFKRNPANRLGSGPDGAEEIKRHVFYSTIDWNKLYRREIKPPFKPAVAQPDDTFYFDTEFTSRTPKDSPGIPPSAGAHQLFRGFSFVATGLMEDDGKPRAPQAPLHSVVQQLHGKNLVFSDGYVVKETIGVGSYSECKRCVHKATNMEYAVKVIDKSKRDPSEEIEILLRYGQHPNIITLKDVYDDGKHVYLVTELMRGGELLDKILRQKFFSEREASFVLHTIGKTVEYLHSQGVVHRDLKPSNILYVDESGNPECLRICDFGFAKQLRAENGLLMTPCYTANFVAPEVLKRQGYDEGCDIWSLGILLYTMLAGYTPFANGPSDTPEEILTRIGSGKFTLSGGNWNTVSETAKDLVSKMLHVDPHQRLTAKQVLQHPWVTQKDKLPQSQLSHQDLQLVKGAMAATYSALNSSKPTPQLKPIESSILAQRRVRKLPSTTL
Sequence of RAC-beta serine/threonine-protein kinase (Homo sapiens) (P31751 whole entry): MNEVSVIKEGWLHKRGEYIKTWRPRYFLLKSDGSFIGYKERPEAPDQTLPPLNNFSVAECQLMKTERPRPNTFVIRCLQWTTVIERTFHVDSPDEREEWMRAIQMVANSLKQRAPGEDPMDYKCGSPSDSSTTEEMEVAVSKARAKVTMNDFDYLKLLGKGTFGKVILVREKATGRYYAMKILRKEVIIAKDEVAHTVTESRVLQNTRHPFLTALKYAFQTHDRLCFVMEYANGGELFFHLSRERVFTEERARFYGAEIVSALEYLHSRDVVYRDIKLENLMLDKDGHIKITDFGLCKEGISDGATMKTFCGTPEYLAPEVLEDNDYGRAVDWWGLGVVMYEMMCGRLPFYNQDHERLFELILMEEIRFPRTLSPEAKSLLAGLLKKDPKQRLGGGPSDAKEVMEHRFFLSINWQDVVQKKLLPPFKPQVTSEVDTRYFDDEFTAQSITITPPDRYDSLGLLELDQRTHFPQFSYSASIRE
Sequence of Aurora kinase B (Q96GD4 whole entry): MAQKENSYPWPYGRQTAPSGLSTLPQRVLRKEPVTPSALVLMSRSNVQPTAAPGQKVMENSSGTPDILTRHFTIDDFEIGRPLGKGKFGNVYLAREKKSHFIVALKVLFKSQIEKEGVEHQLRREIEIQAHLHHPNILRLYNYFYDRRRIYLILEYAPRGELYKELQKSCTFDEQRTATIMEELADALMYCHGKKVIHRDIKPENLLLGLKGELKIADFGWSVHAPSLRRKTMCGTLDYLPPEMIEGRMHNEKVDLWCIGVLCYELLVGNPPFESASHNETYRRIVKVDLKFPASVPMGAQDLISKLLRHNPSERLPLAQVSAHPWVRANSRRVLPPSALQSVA
Sequence of Serine/threonine-protein kinase 3 (Homo sapiens) (Q13188 whole entry): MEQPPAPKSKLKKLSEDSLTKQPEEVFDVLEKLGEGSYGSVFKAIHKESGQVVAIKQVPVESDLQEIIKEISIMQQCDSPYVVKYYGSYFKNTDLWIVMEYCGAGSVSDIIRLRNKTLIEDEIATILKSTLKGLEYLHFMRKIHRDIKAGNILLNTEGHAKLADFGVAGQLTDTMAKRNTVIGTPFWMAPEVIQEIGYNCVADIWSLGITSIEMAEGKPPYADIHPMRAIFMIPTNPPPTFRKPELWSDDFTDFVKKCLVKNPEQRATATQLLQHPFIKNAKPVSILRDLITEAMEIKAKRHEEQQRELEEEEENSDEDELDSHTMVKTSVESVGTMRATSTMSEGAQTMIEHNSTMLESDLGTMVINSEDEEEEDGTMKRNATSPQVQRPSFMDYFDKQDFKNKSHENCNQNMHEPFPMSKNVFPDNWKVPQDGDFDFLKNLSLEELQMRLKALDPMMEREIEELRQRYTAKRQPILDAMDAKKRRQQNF
Sequence of Mitogen-activated protein kinase 14 (Homo sapiens) (Q16539 whole entry): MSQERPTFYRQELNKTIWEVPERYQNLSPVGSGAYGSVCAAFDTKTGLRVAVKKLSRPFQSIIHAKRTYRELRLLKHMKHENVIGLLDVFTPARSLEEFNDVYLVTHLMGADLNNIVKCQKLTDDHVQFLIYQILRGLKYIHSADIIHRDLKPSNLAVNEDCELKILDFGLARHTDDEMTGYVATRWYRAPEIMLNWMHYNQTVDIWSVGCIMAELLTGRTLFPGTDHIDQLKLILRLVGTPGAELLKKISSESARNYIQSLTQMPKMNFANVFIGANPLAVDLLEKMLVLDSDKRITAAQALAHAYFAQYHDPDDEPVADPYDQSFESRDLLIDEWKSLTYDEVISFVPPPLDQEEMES
Sequence of Casein kinase I isoform alpha (Homo sapiens) (P48729 2-337 limits assumed): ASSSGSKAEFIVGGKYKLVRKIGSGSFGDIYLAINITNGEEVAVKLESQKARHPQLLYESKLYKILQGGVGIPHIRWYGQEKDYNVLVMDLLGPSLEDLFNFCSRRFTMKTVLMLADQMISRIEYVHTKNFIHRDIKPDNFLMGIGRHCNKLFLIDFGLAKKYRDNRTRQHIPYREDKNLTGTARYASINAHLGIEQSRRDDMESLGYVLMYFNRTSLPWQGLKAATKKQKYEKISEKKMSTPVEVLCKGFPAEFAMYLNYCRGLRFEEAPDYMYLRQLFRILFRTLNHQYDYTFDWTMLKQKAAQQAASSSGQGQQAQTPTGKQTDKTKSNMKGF

CN1C(=O)c2sccc2N(C)c2nc(Nc3ccc(S(N)(=O)=O)cc3)ncc21
Activity [1]: 100%
Activity [2]: 88%
Tm [3]: 62 °C
Activity [4]: 89%
Activity [5]: 100%
Activity [6]: 100%
IC50 (Aurora kinase B): 19.1 nM
Activity [7]: 97%
Activity [8]: 100%
Activity [9]: 99%
Activity [10]: 93%
Activity [11]: 100%
Activity [12]: 100%
Activity [13]: 97%
Activity [14]: 100%
Activity [15]: 97%
Activity [16]: 100%
Activity [17]: 100%
Activity [18]: 82%
Activity [19]: 100%
Activity [20]: 91%
Activity [21]: 99%
Activity [22]: 90%
Activity [23]: 79%
Activity [24]: 100%
Activity [25]: 100%
Activity [26]: 88%
Activity (Mus musculus): Active
